Format in all cases: functional
Assay [1] deals with Staphylococcus aureus. As to the kind of experiment: Antibacterial activity against Staphylococcus aureus ATCC 25923 at 100 ug/ml after 24 hrs by agar well diffusion method. To be noted: ATCC 25923, 24 h, read-out: IZ. The method, boiled down:
(§1)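 Agar well diffusion on Mueller Hinton agar (20 mL per dish), seeded homogeneously with liquid bacterial culture by spread plating. Samples loaded directly into wells, dimethylformamide as solvent control, ampicillin as reference drug. Plates incubated at 37 °C for 24 h. All determinations done in triplicate.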
Background: Agar diffusion results depend on both activity and mobility in agar.

For assay [2], the system named is Bacillus subtilis. As to the kind of experiment: Antibacterial activity against Bacillus subtilis ATCC 6633 at 100 ug/ml after 24 hrs by agar well diffusion method. To be noted: ATCC 6633, 24 h, read-out: IZ. The method, boiled down:
as §1

Assay [3] relates to Escherichia coli. As to the kind of experiment: Antibacterial activity against Escherichia coli ATCC 35218 at 100 ug/ml after 24 hrs by agar well diffusion method. The settings on record: ATCC 35218, 24 h, read-out: IZ. The method, boiled down:
as §1

Assay [4] concerns Pseudomonas aeruginosa. Description: Antibacterial activity against Pseudomonas aeruginosa ATCC 10145 at 100 ug/ml after 24 hrs by agar well diffusion method. The settings on record: ATCC 10145, 24 h, read-out: IZ. The method, boiled down:
as §1

Assay [5] deals with Candida albicans. As to the kind of experiment: Antifungal activity against Candida albicans at 100 ug/ml after 72 hrs by agar well diffusion method. To be noted: read-out: IZ. The method, boiled down: (§2)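 Fungi grown on Potato Dextrose Agar (20 mL per dish), seeded homogeneously with liquid culture by spread plating. Samples loaded directly into agar wells, with dimethylformamide as solvent control and clotrimazole as reference drug. Plates incubated at 25 °C for 72 h, triplicate determinations.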

For assay [6], the system named is Aspergillus fumigatus. As to the kind of experiment: Antifungal activity against Aspergillus fumigatus at 100 ug/ml after 72 hrs by agar well diffusion method. To be noted: read-out: IZ. A digest of the protocol: as §2
In assay [7] the test system is Staphylococcus aureus. As to the kind of experiment: Antibacterial activity against Staphylococcus aureus ATCC 25923 after 24 hrs by agar well diffusion method. To be noted: ATCC 25923, 24 h. A digest of the protocol:
as §1

Assay [8] concerns Bacillus subtilis. As to the kind of experiment: Antibacterial activity against Bacillus subtilis ATCC 6633 after 24 hrs by agar well diffusion method. To be noted: ATCC 6633, 24 h. The method, boiled down: as §1
Assay [9] deals with Escherichia coli. Description: Antibacterial activity against Escherichia coli ATCC 35218 after 24 hrs by agar well diffusion method. To be noted: ATCC 35218, 24 h. The method, boiled down: as §1
The subject of assay [10] is Pseudomonas aeruginosa. As to the kind of experiment: Antibacterial activity against Pseudomonas aeruginosa ATCC 10145 after 24 hrs by agar well diffusion method. To be noted: ATCC 10145, 24 h. The method, boiled down:
as §1

Assay [11] concerns Candida albicans. Description: Antifungal activity against Candida albicans after 72 hrs by agar well diffusion method. The method, boiled down: as §2
Assay [12] has as its system Aspergillus fumigatus. Description: Antifungal activity against Aspergillus fumigatus after 72 hrs by agar well diffusion method. The method, boiled down: as §2

Values after ≈ are worked out from the molar mass of the structure shown.

For the compound `O=Nc1c(-c2ccc(Cl)cc2)nc2sc(Cc3noc4ccccc34)nn12`, the zone of inhibition at 100 µg/mL in the assay with Staphylococcus aureus [1] came out at 10 mm; with Bacillus subtilis [2], 14 mm; in the assay on Escherichia coli [3], 13 mm; with Pseudomonas aeruginosa [4] it was 15 mm; in the assay on Candida albicans [5] it was 15 mm; in the assay with Aspergillus fumigatus [6], 17 mm. The MIC stood at 2 µg/mL (≈ 5.05 µM) against Staphylococcus aureus [7]; 1.5 µg/mL (≈ 3.79 µM) against Bacillus subtilis [8]; 3 µg/mL (≈ 7.58 µM) against Escherichia coli [9]; 2.5 µg/mL (≈ 6.32 µM) against Pseudomonas aeruginosa [10]; 3 µg/mL (≈ 7.58 µM) with Candida albicans [11]; 2.5 µg/mL (≈ 6.32 µM) in the assay on Aspergillus fumigatus [12].
Regarding `N#CSc1c(-c2ccc(Br)cc2)nc2sc(Cc3noc4ccccc34)nn12`, the zone of inhibition at 100 µg/mL in the assay with Staphylococcus aureus [1] is 12 mm; in the assay on Bacillus subtilis [2], 14 mm; in the assay on Escherichia coli [3], 15 mm; with Pseudomonas aeruginosa [4] it was 18 mm; in the assay with Candida albicans [5], 14 mm; with Aspergillus fumigatus [6] it was 12 mm. Further, the MIC in the assay with Staphylococcus aureus [7] came out at 1.5 µg/mL (≈ 3.2 µM); with Bacillus subtilis [8], 2 µg/mL (≈ 4.27 µM); with Escherichia coli [9], 2 µg/mL (≈ 4.27 µM); against Pseudomonas aeruginosa [10], 2 µg/mL (≈ 4.27 µM); with Candida albicans [11], 3 µg/mL (≈ 6.41 µM); with Aspergillus fumigatus [12], 4 µg/mL (≈ 8.54 µM).
In the case of `N#CSc1c(-c2ccc([N+](=O)[O-])cc2)nc2sc(Cc3noc4ccccc34)nn12`, the zone of inhibition at 100 µg/mL in the assay on Staphylococcus aureus [1] came out at 9 mm; with Bacillus subtilis [2], 8 mm; in the assay on Escherichia coli [3], 7 mm; with Pseudomonas aeruginosa [4], 10 mm; with Candida albicans [5], 11 mm; with Aspergillus fumigatus [6] it was 9 mm. The MIC against Staphylococcus aureus [7] stood at 2 µg/mL (≈ 4.6 µM); against Bacillus subtilis [8] it was 2.5 µg/mL (≈ 5.75 µM); with Escherichia coli [9], 4 µg/mL (≈ 9.21 µM); against Pseudomonas aeruginosa [10], 3 µg/mL (≈ 6.91 µM); against Candida albicans [11], 3.5 µg/mL (≈ 8.06 µM); in the assay with Aspergillus fumigatus [12] it was 3.5 µg/mL (≈ 8.06 µM).
Turning to `O=Nc1c(-c2ccc(Br)cc2)nc2sc(Cc3noc4ccccc34)nn12`, the zone of inhibition at 100 µg/mL with Staphylococcus aureus [1] came to 16 mm; with Bacillus subtilis [2], 12 mm; in the assay on Escherichia coli [3], 14 mm; with Pseudomonas aeruginosa [4], 12 mm; in the assay with Candida albicans [5], 17 mm; in the assay on Aspergillus fumigatus [6] it was 15 mm. In addition, the MIC came to 1 µg/mL (≈ 2.27 µM) against Staphylococcus aureus [7]; 2.5 µg/mL (≈ 5.68 µM) with Bacillus subtilis [8]; 2 µg/mL (≈ 4.54 µM) with Escherichia coli [9]; 3 µg/mL (≈ 6.81 µM) against Pseudomonas aeruginosa [10]; 2.5 µg/mL (≈ 5.68 µM) in the assay with Candida albicans [11]; 2.5 µg/mL (≈ 5.68 µM) in the assay with Aspergillus fumigatus [12].
`CC1(C)S[C@@H]2[C@H](NC(=O)[C@H](N)c3ccccc3)C(=O)N2[C@H]1C(=O)O` [AMPICILLIN]: the zone of inhibition at 100 µg/mL with Staphylococcus aureus [1] worked out at 19 mm; in the assay with Bacillus subtilis [2], 18 mm; in the assay on Escherichia coli [3] it was 16 mm; in the assay with Pseudomonas aeruginosa [4] it was 17 mm. For the same compound, the MIC against Staphylococcus aureus [7] stood at 1 µg/mL (≈ 2.86 µM); against Bacillus subtilis [8], 0.5 µg/mL (≈ 1.43 µM); in the assay with Pseudomonas aeruginosa [10], 2 µg/mL (≈ 5.72 µM).
`Brc1ccc(-c2cn3nc(Cc4noc5ccccc45)sc3n2)cc1`: the zone of inhibition at 100 µg/mL in the assay on Staphylococcus aureus [1] is 15 mm; with Bacillus subtilis [2], 18 mm; with Escherichia coli [3], 20 mm; in the assay with Pseudomonas aeruginosa [4], 14 mm; in the assay on Candida albicans [5] it was 22 mm; in the assay on Aspergillus fumigatus [6], 13 mm. Moreover, the MIC amounted to 2.5 µg/mL (≈ 6.08 µM) in the assay on Staphylococcus aureus [7]; 0.5 µg/mL (≈ 1.22 µM) with Bacillus subtilis [8]; 1 µg/mL (≈ 2.43 µM) in the assay with Escherichia coli [9]; 2.5 µg/mL (≈ 6.08 µM) with Pseudomonas aeruginosa [10]; 2 µg/mL (≈ 4.86 µM) against Candida albicans [11]; 3.5 µg/mL (≈ 8.51 µM) against Aspergillus fumigatus [12].
`Brc1c(-c2ccccc2)nc2sc(Cc3noc4ccccc34)nn12`: the zone of inhibition at 100 µg/mL in the assay with Staphylococcus aureus [1] was 18 mm; in the assay with Bacillus subtilis [2], 12 mm; in the assay with Escherichia coli [3] it was 11 mm; with Pseudomonas aeruginosa [4], 16 mm; in the assay on Candida albicans [5], 14 mm; in the assay with Aspergillus fumigatus [6], 12 mm. For the same compound, the MIC stood at 1 µg/mL (≈ 2.43 µM) with Staphylococcus aureus [7]; 2.5 µg/mL (≈ 6.08 µM) with Bacillus subtilis [8]; 3 µg/mL (≈ 7.29 µM) with Escherichia coli [9]; 2 µg/mL (≈ 4.86 µM) in the assay with Pseudomonas aeruginosa [10]; 3 µg/mL (≈ 7.29 µM) in the assay on Candida albicans [11]; 3.5 µg/mL (≈ 8.51 µM) against Aspergillus fumigatus [12].
Regarding `Clc1ccccc1C(c1ccccc1)(c1ccccc1)n1ccnc1` [CLOTRIMAZOLE], the zone of inhibition at 100 µg/mL in the assay on Candida albicans [5] worked out at 22 mm; with Aspergillus fumigatus [6], 20 mm. For the same compound, the MIC against Candida albicans [11] and against Aspergillus fumigatus [12] was 2 µg/mL (≈ 5.8 µM) in each case.
On to `COc1ccc(-c2cn3nc(Cc4noc5ccccc45)sc3n2)cc1`, for which the zone of inhibition at 100 µg/mL with Staphylococcus aureus [1] turned out to be 10 mm; in the assay with Bacillus subtilis [2], 14 mm; in the assay with Escherichia coli [3], 12 mm; in the assay on Pseudomonas aeruginosa [4], 11 mm; with Candida albicans [5], 15 mm; in the assay with Aspergillus fumigatus [6], 19 mm. The MIC with Staphylococcus aureus [7] is 3.5 µg/mL (≈ 9.66 µM); against Bacillus subtilis [8], 2.5 µg/mL (≈ 6.9 µM); in the assay on Escherichia coli [9], 3 µg/mL (≈ 8.28 µM); against Pseudomonas aeruginosa [10], 3 µg/mL (≈ 8.28 µM); against Candida albicans [11], 3 µg/mL (≈ 8.28 µM); in the assay with Aspergillus fumigatus [12] it was 2 µg/mL (≈ 5.52 µM).
Regarding `N#CSc1c(-c2ccc(Cl)cc2)nc2sc(Cc3noc4ccccc34)nn12`, the zone of inhibition at 100 µg/mL in the assay on Staphylococcus aureus [1] came out at 18 mm; in the assay with Bacillus subtilis [2] it was 17 mm; in the assay on Escherichia coli [3], 16 mm; with Pseudomonas aeruginosa [4] it was 19 mm; with Candida albicans [5], 15 mm; in the assay on Aspergillus fumigatus [6], 11 mm. The MIC came out at 1 µg/mL (≈ 2.36 µM) against Staphylococcus aureus [7]; 1 µg/mL (≈ 2.36 µM) against Bacillus subtilis [8]; 2 µg/mL (≈ 4.72 µM) in the assay with Escherichia coli [9]; 1.5 µg/mL (≈ 3.54 µM) in the assay with Pseudomonas aeruginosa [10]; 3 µg/mL (≈ 7.08 µM) in the assay on Candida albicans [11]; 4 µg/mL (≈ 9.44 µM) in the assay on Aspergillus fumigatus [12].
On to `Clc1ccc(-c2cn3nc(Cc4noc5ccccc45)sc3n2)cc1`, for which the zone of inhibition at 100 µg/mL in the assay with Staphylococcus aureus [1] came to 12 mm; with Bacillus subtilis [2], 17 mm; in the assay on Escherichia coli [3] it was 18 mm; with Pseudomonas aeruginosa [4] it was 12 mm; in the assay with Candida albicans [5], 11 mm; in the assay with Aspergillus fumigatus [6] it was 16 mm. The MIC in the assay on Staphylococcus aureus [7] was determined as 2 µg/mL (≈ 5.45 µM); in the assay on Bacillus subtilis [8], 0.5 µg/mL (≈ 1.36 µM); in the assay with Escherichia coli [9], 1.5 µg/mL (≈ 4.09 µM); against Pseudomonas aeruginosa [10], 3 µg/mL (≈ 8.18 µM); against Candida albicans [11], 3.5 µg/mL (≈ 9.54 µM); against Aspergillus fumigatus [12], 1.5 µg/mL (≈ 4.09 µM).
Consider `Clc1ccc(-c2nc3sc(Cc4noc5ccccc45)nn3c2Br)cc1`, for which the zone of inhibition at 100 µg/mL was 17 mm in the assay with Staphylococcus aureus [1]; 18 mm in the assay with Bacillus subtilis [2]; 15 mm in the assay with Escherichia coli [3]; 12 mm in the assay with Pseudomonas aeruginosa [4]; 15 mm in the assay on Candida albicans [5]; 10 mm in the assay on Aspergillus fumigatus [6]. Besides, the MIC in the assay with Staphylococcus aureus [7] came to 1.5 µg/mL (≈ 3.37 µM); with Bacillus subtilis [8], 0.5 µg/mL (≈ 1.12 µM); in the assay with Escherichia coli [9], 2 µg/mL (≈ 4.49 µM); with Pseudomonas aeruginosa [10] it was 2.5 µg/mL (≈ 5.61 µM); in the assay with Candida albicans [11] it was 3 µg/mL (≈ 6.73 µM); against Aspergillus fumigatus [12], 4 µg/mL (≈ 8.97 µM).
With `COc1ccc(-c2nc3sc(Cc4noc5ccccc45)nn3c2SC#N)cc1`, the zone of inhibition at 100 µg/mL in the assay on Staphylococcus aureus [1] was determined as 9 mm; with Bacillus subtilis [2], 15 mm; with Escherichia coli [3], 13 mm; with Pseudomonas aeruginosa [4] it was 19 mm; with Candida albicans [5], 20 mm; in the assay on Aspergillus fumigatus [6] it was 16 mm. Moreover, the MIC in the assay on Staphylococcus aureus [7] stood at 2 µg/mL (≈ 4.77 µM); with Bacillus subtilis [8] it was 1 µg/mL (≈ 2.38 µM); against Escherichia coli [9] it was 3 µg/mL (≈ 7.15 µM); against Pseudomonas aeruginosa [10], 1.5 µg/mL (≈ 3.58 µM); in the assay on Candida albicans [11] it was 2.5 µg/mL (≈ 5.96 µM); in the assay with Aspergillus fumigatus [12], 2.5 µg/mL (≈ 5.96 µM).

What is called MIC is the smallest concentration in the dilution series that meets the test's criterion for growth inhibition.
